Common to all, as to assay type: functional
The subject of assay [1] is Enterococcus faecalis. The assay can be described thus: Antibacterial activity against Enterococcus faecalis. The method in brief:
(§1)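 Broth microdilution MIC run to NCCLS standards: serial 2-fold dilutions in cation-adjusted Mueller–Hinton broth, inoculum ~5 × 10^5 CFU/mL, incubated 35 °C for 18–24 h. Trays were read by eye, and the MIC was taken as the lowest concentration giving complete growth inhibition (no visible turbidity).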

The subject of assay [2] is Staphylococcus aureus. The experiment in a line: Antibacterial activity against methicillin resistant Staphylococcus aureus. An outline of the steps:
(§2)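 Broth microdilution per NCCLS standards: serial 2-fold dilutions in cation-adjusted Mueller–Hinton broth, inoculum ~5 × 10^5 CFU/mL, 35 °C for 18–24 h, visual read; MIC = lowest concentration giving complete growth inhibition (no visible turbidity). Reference strains, e.g. S. aureus 29213 (susceptible) and 33591 (MRSA).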

In assay [3] the test system is Staphylococcus aureus. The experiment in a line: Antibacterial activity against methicillin susceptible Staphylococcus aureus. The method in brief: as §2
Assay [4] concerns Escherichia coli. The assay can be described thus: Antibacterial activity against Escherichia coli. An outline of the steps: as §1
Assay [5] concerns Pseudomonas aeruginosa. The assay can be described thus: Antibacterial activity against Pseudomonas aeruginosa. The method in brief: as §1
For assay [6], the system named is Pseudomonas aeruginosa. The assay can be described thus: Antibacterial activity against Pseudomonas aeruginosa strain 27853. An outline of the steps: as §1
In assay [7] the test system is Staphylococcus aureus. The assay can be described thus: Antibacterial activity against Staphylococcus aureus strain St au 29213. An outline of the steps: as §1
Assay [8] relates to Escherichia coli. The assay can be described thus: Antibacterial activity against Escherichia coli strain 25922. An outline of the steps: as §1
For assay [9], the system named is Enterococcus faecalis. The assay can be described thus: Antibacterial activity against Enterococcus faecalis strain 29212. The method in brief: as §1
The test system of assay [10] is Staphylococcus aureus. The experiment in a line: Antibacterial activity against Staphylococcus aureus strain St au 33591 MRSA. The method in brief: as §1
Assay [11] concerns Staphylococcus aureus. The assay can be described thus: Antibacterial activity against Staphylococcus aureus strain 29213. An outline of the steps: as §1

Converted amounts (≈) assume the structure as drawn.

By MIC is commonly meant the least concentration at which growth counts as inhibited. A low value points to greater potency. In the case of `O=C(O)c1cn(C2CC2)c2cc(N3CCNCC3)c(F)cc2c1=O` [CIPROFLOXACIN], the MIC in assay [1] stood at 1 µg/mL (≈ 3.02 µM); in assay [2], 0.5 µg/mL (≈ 1.51 µM); in [3], 0.25 µg/mL (≈ 0.754 µM).

Take `CN1CCN(c2cc3c(cc2F)c(=O)c(C(=O)O)cn3-c2ccc(OP(=O)(O)O)cc2)CC1`: the MIC was 0.2 µg/mL (≈ 0.419 µM) in assay [4]; 25 µg/mL (≈ 52.4 µM) in assay [1]; 50 µg/mL (≈ 105 µM) in assay [5]; 0.78 µg/mL (≈ 1.63 µM) in assay [2]; 1.56 µg/mL (≈ 3.27 µM) in assay [3].

Consider `NCC1CCN(c2cc3c(cc2F)c(=O)c(C(=O)O)cn3-c2ccc(O)cc2)C1` (stereo not drawn), for which the MIC was found to be 25 µg/mL (≈ 62.9 µM) in [6]; 0.4 µg/mL (≈ 1.01 µM) in [7]; 1.56 µg/mL (≈ 3.93 µM) in assay [8]; 6.25 µg/mL (≈ 15.7 µM) in [9]; 0.78 µg/mL (≈ 1.96 µM) in assay [10].

For `C[C@@H]1CN(c2cc3c(cc2F)c(=O)c(C(=O)O)cn3-c2ccc(O)cc2)C[C@H](C)N1`, the MIC was 3.13 µg/mL (≈ 7.61 µM) in [6]; 0.2 µg/mL (≈ 0.486 µM) in assay [7]; 0.1 µg/mL (≈ 0.243 µM) in assay [8]; 3.13 µg/mL (≈ 7.61 µM) in assay [9]; 0.4 µg/mL (≈ 0.972 µM) in [10].

Turning to `C[C@H](N)[C@H]1CCN(c2cc3c(cc2F)c(=O)c(C(=O)O)cn3-c2ccc(O)cc2)C1`, the MIC in assay [6] was 25 µg/mL (≈ 60.8 µM); in assay [7] it was 0.4 µg/mL (≈ 0.972 µM); in [8], 1.56 µg/mL (≈ 3.79 µM); in [9] it was 3.13 µg/mL (≈ 7.61 µM); in assay [10] it was 0.78 µg/mL (≈ 1.9 µM).

Consider `CN1CCN(c2nc3c(cc2F)c(=O)c(C(=O)O)cn3-c2ccc(O)cc2)CC1`, for which the MIC in [6] was 3.13 µg/mL (≈ 7.86 µM); in assay [7] it was 0.2 µg/mL (≈ 0.502 µM); in [8], 0.05 µg/mL (≈ 0.126 µM); in [9], 1.56 µg/mL (≈ 3.92 µM); in [10] it was 0.2 µg/mL (≈ 0.502 µM).

Regarding `CN1CCN(c2cc3c(cc2F)c(=O)c(C(=O)O)cn3-c2ccc(O)cc2)CC1`, the MIC in assay [6] was 0.78 µg/mL (≈ 1.96 µM); in [7] it was 0.1 µg/mL (≈ 0.252 µM); in [4], 0.05 µg/mL (≈ 0.126 µM); in assay [1] it was 0.78 µg/mL (≈ 1.96 µM); in assay [5], 0.78 µg/mL (≈ 1.96 µM); in assay [8] it was less than 0.05 µg/mL. For the same molecule, the MIC in assay [9] worked out at 0.78 µg/mL (≈ 1.96 µM); in assay [2], 0.1 µg/mL (≈ 0.252 µM); in [10], 0.2 µg/mL (≈ 0.503 µM); in assay [3], 0.1 µg/mL (≈ 0.252 µM).

As to `N[C@@H]1[C@H]2CN(c3nc4c(cc3F)c(=O)c(C(=O)O)cn4-c3ccc(O)cc3)C[C@@H]12`, the MIC in assay [6] stood at 0.78 µg/mL (≈ 1.97 µM); in assay [7] it was 0.2 µg/mL (≈ 0.505 µM); in assay [8], 0.1 µg/mL (≈ 0.252 µM); in assay [9] it was 0.78 µg/mL (≈ 1.97 µM); in assay [10] it was 0.2 µg/mL (≈ 0.505 µM).

Take `N[C@@H]1CCC[C@@H]2CN(c3nc4c(cc3F)c(=O)c(C(=O)O)cn4-c3ccc(O)cc3)C[C@@H]21`: the MIC is 6.25 µg/mL (≈ 14.3 µM) in assay [6]; 0.4 µg/mL (≈ 0.912 µM) in assay [7]; 3.13 µg/mL (≈ 7.14 µM) in [8]; 3.13 µg/mL (≈ 7.14 µM) in [9]; 0.4 µg/mL (≈ 0.912 µM) in assay [10].

In the case of `C[C@@H]1CN(c2nc3c(cc2F)c(=O)c(C(=O)O)cn3-c2ccc(O)cc2)C[C@H]1N`, the MIC was 0.78 µg/mL (≈ 1.96 µM) in [6]; 0.4 µg/mL (≈ 1 µM) in [7]; 0.4 µg/mL (≈ 1 µM) in assay [8]; 1.56 µg/mL (≈ 3.92 µM) in [9]; 0.4 µg/mL (≈ 1 µM) in [10].

For `N[C@H]1CN(c2cc3c(cc2F)c(=O)c(C(=O)O)cn3-c2ccc(O)cc2)CC12CC2`, the MIC in assay [6] turned out to be 6.25 µg/mL (≈ 15.3 µM); in [7], 0.4 µg/mL (≈ 0.977 µM); in [8], 0.78 µg/mL (≈ 1.91 µM); in assay [9], 6.25 µg/mL (≈ 15.3 µM); in assay [10], 0.78 µg/mL (≈ 1.91 µM).

On to `C[C@H](N)[C@H]1CCN(c2nc3c(cc2F)c(=O)c(C(=O)O)cn3-c2ccc(O)cc2)C1`, for which the MIC worked out at 3.13 µg/mL (≈ 7.59 µM) in [6]; 0.78 µg/mL (≈ 1.89 µM) in [7]; 3.13 µg/mL (≈ 7.59 µM) in assay [8]; 3.13 µg/mL (≈ 7.59 µM) in assay [9]; 0.78 µg/mL (≈ 1.89 µM) in assay [10].

Take `O=C(O)c1cn(-c2ccc(O)cc2)c2nc(N3CC4CC3CN4)c(F)cc2c1=O` (stereo not drawn): the MIC in assay [6] was 3.13 µg/mL (≈ 7.9 µM); in assay [7], 1.56 µg/mL (≈ 3.94 µM); in [8], 1.56 µg/mL (≈ 3.94 µM); in assay [9], more than 50 µg/mL; in [10] it was 3.13 µg/mL (≈ 7.9 µM).

In the case of `N[C@@H]1[C@H]2CN(c3cc4c(cc3F)c(=O)c(C(=O)O)cn4-c3ccc(O)cc3)C[C@@H]12`, the MIC worked out at 3.13 µg/mL (≈ 7.92 µM) in [6]; 0.1 µg/mL (≈ 0.253 µM) in assay [7]; 0.2 µg/mL (≈ 0.506 µM) in [8]; 1.56 µg/mL (≈ 3.95 µM) in assay [9]; 0.1 µg/mL (≈ 0.253 µM) in [10].

For the molecule `O=C(O)c1cn(-c2ccc(O)cc2)c2cc(N3CCNCC3)c(F)cc2c1=O`, the MIC in assay [6] was 1.56 µg/mL (≈ 4.07 µM); in [8], 0.4 µg/mL (≈ 1.04 µM); in [9], 6.25 µg/mL (≈ 16.3 µM); in assay [11], 0.78 µg/mL (≈ 2.03 µM); in [10], 0.4 µg/mL (≈ 1.04 µM).
